Reference: ChEMBL document CHEMBL1134569, “Synthesis and in vitro and in vivo antimalarial activity of new 4-anilinoquinolines” (J Med Chem, 2001)

Key:
[1] = Cytotoxicity upon MPMs (mouse peritoneal macrophages) at 2 uM conc.; Toxic
Method in brief: (§1)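 Mouse peritoneal macrophages harvested 48 h after potato-starch stimulation and seeded at 30000 cells/well. After 24 h, washed and exposed to 2-fold drug dilutions in RPMI + 5% FCS (final DMSO below 0.5%) at 37 °C, 5% CO₂, for 7 days. Toxicity scored microscopically as toxic or not versus untreated controls.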

[2] = system: Plasmodium falciparum; experiment: Inhibitory activity against chloroquine-resistant Plasmodium falciparum FcB1R; type: functional, organism-based; conditions: Plasmodium falciparum
[3] = Cytotoxicity upon MPMs (mouse peritoneal macrophages) at 8 uM; method in brief: as §1
[4] = system: Plasmodium falciparum; experiment: Inhibitory activity against chloroquine-resistant Plasmodium falciparum K1; type: functional, organism-based
[5] = Cytotoxicity upon MRC-5 cells (diploid embryonic lung cell line) at 8 uM; type: cell-based, MRC5; conditions: human
Method in brief: (§2)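 MRC-5 human diploid embryonic lung cells seeded at 5000/well, washed after 24 h, then given 2-fold drug dilutions in RPMI + 5% FCS (final DMSO below 0.5%). Incubated at 37 °C, 5% CO₂, for 7 days. MTT read-out at 540 nm, scored as percent absorbance reduction versus untreated controls.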

[6] = Cytotoxicity upon MRC-5 cells (diploid embryonic lung cell line) at 32 uM; type: cell-based, MRC5; conditions: human; method in brief: as §2
[7] = Cytotoxicity upon MPMs (mouse peritoneal macrophages) at 32 uM; method in brief: as §1
[8] = system: Plasmodium falciparum; experiment: Inhibitory activity against chloroquine-sensitive Plasmodium falciparum THAI
[9] = Cytotoxicity upon MRC-5 cells (diploid embryonic lung cell line) at 1 uM; type: cell-based, MRC5; conditions: human; method in brief: as §2
[10] = Cytotoxicity upon MRC-5 cells (diploid embryonic lung cell line) at 1 uM concentration; type: cell-based, MRC5; conditions: human; method in brief: as §2
[11] = Cytotoxicity upon MPMs (mouse peritoneal macrophages) at 2 uM concentration; NT=No toxicity; method in brief: as §1
[12] = Cytotoxicity upon MRC-5 cells (diploid embryonic lung cell line) at 12.5 uM concentration; type: cell-based, MRC5; conditions: human; method in brief: as §2
[13] = Cytotoxicity upon MPMs (mouse peritoneal macrophages) at 32 uM concentration; Toxic Compound.; method in brief: as §1
[14] = Cytotoxicity upon MRC-5 cells (diploid embryonic lung cell line) at 25 uM concentration; type: cell-based, MRC5; conditions: human; method in brief: as §2
[15] = Cytotoxicity upon MRC-5 cells (diploid embryonic lung cell line) at 3.1 uM concentration; type: cell-based, MRC5; conditions: human; method in brief: as §2
[16] = Cytotoxicity upon MRC-5 cells (diploid embryonic lung cell line) at 32 uM concentration; type: cell-based, MRC5; conditions: human; method in brief: as §2
[17] = Cytotoxicity upon MPMs (mouse peritoneal macrophages) at 12.5 uM concentration; Toxic Compound; method in brief: as §1
[18] = Cytotoxicity upon MRC-5 cells (diploid embryonic lung cell line) at 6.3 uM concentration; type: cell-based, MRC5; conditions: human; method in brief: as §2
[19] = Cytotoxicity upon MPMs (mouse peritoneal macrophages) at 3.1 uM concentration; NT= No toxicity.; method in brief: as §1
[20] = Cytotoxicity upon MRC-5 cells (diploid embryonic lung cell line) at 8 uM concentration; type: cell-based, MRC5; conditions: human; method in brief: as §2
[21] = Cytotoxicity upon MPMs (mouse peritoneal macrophages) at 6.3 uM concentration; Toxic Compound; method in brief: as §1
[22] = Cytotoxicity upon MPMs (mouse peritoneal macrophages) at 2 uM; method in brief: as §1
[23] = Cytotoxicity upon MPMs (mouse peritoneal macrophages) at 8 uM conc.;NT=No Toxicity; method in brief: as §1
[24] = Cytotoxicity upon MPMs (mouse peritoneal macrophages) at 12.5 uM conc.; Toxic; method in brief: as §1
[25] = Cytotoxicity upon MRC-5 cells (diploid embryonic lung cell line) at 6.3 uM; type: cell-based, MRC5; conditions: human; method in brief: as §2
[26] = Cytotoxicity upon MRC-5 cells (diploid embryonic lung cell line) at 25 uM conc.; type: cell-based, MRC5; conditions: human; method in brief: as §2
[27] = Cytotoxicity upon MPMs (mouse peritoneal macrophages) at 6.3 uM conc.; Toxic; method in brief: as §1
[28] = Cytotoxicity upon MRC-5 cells (diploid embryonic lung cell line) at 1.6 uM conc.; type: cell-based, MRC5; conditions: human; method in brief: as §2
[29] = Cytotoxicity upon MPMs (mouse peritoneal macrophages) at 12.5 uM conc.;NT=No Toxicity; method in brief: as §1
[30] = system: Mus musculus; experiment: Antimalarial activity on Plasmodium berghei in mice (Mus musculus) dosed at 40 mg/kg at day 4; type: functional
Method in brief: (§3)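 Female Swiss CD-1 mice (4 weeks, 20-25 g), three per group, infected ip with about 10⁷ P. berghei ANKA 65 parasitized erythrocytes from an infected donor. Dosed orally at 40 mg/kg in 100% DMSO at infection, then ip for the following 4 days. Parasitaemia reduction and mean survival time compared with three DMSO-dosed infected controls.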

[31] = system: Mus musculus; experiment: Change in the mean survival time of the treated mice infected with Plasmodium berghei, dosed at 40 mg/kg; type: functional
Method in brief: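 P. berghei ANKA 65 in 4-week-old female Swiss CD-1 mice (20-25 g), infected ip with about 10⁷ parasitized erythrocytes; 40 mg/kg given orally at infection (formulated in 100% DMSO), then ip over the following 4 days; three mice per group; mean survival time of treated mice compared with three infected DMSO-dosed controls.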

[32] = Cytotoxicity upon MPMs (mouse peritoneal macrophages) at 6.3 uM; method in brief: as §1
[33] = Cytotoxicity upon MRC-5 cells (diploid embryonic lung cell line) at 12.5 uM; type: cell-based, MRC5; conditions: human; method in brief: as §2
[34] = Cytotoxicity upon MRC-5 cells (diploid embryonic lung cell line) at 3.1 uM; type: cell-based, MRC5; conditions: human; method in brief: as §2
[35] = system: Mus musculus; experiment: Antimalarial activity on Plasmodium berghei in mice (Mus musculus) dosed at 40 mg/kg at day 7; type: functional; method in brief: as §3
[36] = Cytotoxicity upon MPMs (mouse peritoneal macrophages) at 3.1 uM conc.;NT=No Toxicity; method in brief: as §1
[37] = Cytotoxicity upon MPMs (mouse peritoneal macrophages) at 12.5 uM concentration; No toxicity; method in brief: as §1
[38] = Cytotoxicity upon MPMs (mouse peritoneal macrophages) at 6.3 uM concentration; No toxicity; method in brief: as §1
[39] = Cytotoxicity upon MPMs (mouse peritoneal macrophages) at 2 uM concentration; No toxicity; method in brief: as §1
[40] = Cytotoxicity upon MPMs (mouse peritoneal macrophages) at 3.1 uM concentration; No toxicity; method in brief: as §1
[41] = Cytotoxicity upon MPMs (mouse peritoneal macrophages) at 8 uM concentration; No toxicity; method in brief: as §1
[42] = Cytotoxicity upon MPMs (mouse peritoneal macrophages) at 32 uM concentration; No toxicity; method in brief: as §1
[43] = Cytotoxicity upon MRC-5 cells (diploid embryonic lung cell line) at 1.6 uM concentration; type: cell-based, MRC5; conditions: human; method in brief: as §2

SMILES	IC50 [2] [nM]	IC50 [4] [nM]	cytotoxicity at 8 µM [5] [%]	cytotoxicity at 32 µM [6] [%]	Cytotoxicity [7]	IC50 [8] [nM]	cytotoxicity at 1 µM [9] [%]	NT [22]	cytotoxicity at 6.3 µM [25] [%]	further results
O=C(CN1CCCCC1)Nc1cc(CN2CCCCC2)cc(Nc2ccnc3cc(Cl)ccc23)c1	10.2	8.1	100	100	Cytotoxicity upon MPMs at 32 uM	6.7	43	–	–	Cytotoxicity [1]: Toxic; Cytotoxicity [3]: Cytotoxicity upon MPMs at 32 uM
CCN(CC)Cc1cc(Nc2ccnc3cc(Cl)ccc23)ccc1O.Cl	7.4	14.5	–	–	–	7.3	–	–	–	cytotoxicity at 1 µM [10]: 0%; NT [11]: No toxicity; cytotoxicity at 12.5 µM [12]: 0%; Cytotoxicity [13]: Toxic; cytotoxicity at 25 µM [14]: 91%; cytotoxicity at 3.1 µM [15]: 0%; cytotoxicity at 32 µM [16]: 91%; Cytotoxicity [17]: Toxic; cytotoxicity at 6.3 µM [18]: 0%; NT [19]: No toxicity; cytotoxicity at 8 µM [20]: 0%; Cytotoxicity [21]: Toxic
CCN(CC)c1ccc(CN2CCN(Cc3cc(NC(=O)CN4CCCCC4)cc(Nc4ccnc5cc(Cl)ccc45)c3)CC2)cc1	11.9	–	100	100	Cytotoxicity upon MPMs at 32 uM	–	100	–	–	Cytotoxicity [1]: Toxic; Cytotoxicity [3]: Cytotoxicity upon MPMs at 32 uM
COc1ccc(CNCc2cc(NC(=O)CN3CCCCC3)cc(Nc3ccnc4cc(Cl)ccc34)c2)cc1	4.4	–	100	100	Cytotoxicity upon MPMs at 32 uM	–	100	–	–	Cytotoxicity [1]: Toxic; Cytotoxicity [3]: Cytotoxicity upon MPMs at 32 uM
O=Cc1cc(NC(=O)CN2CCCCC2)cc(Nc2ccnc3cc(Cl)ccc23)c1	282	–	0	0	–	–	0	Cytotoxicity upon MPMs at 2 uM	–	NT [23]: Cytotoxicity upon MPMs at 2 uM
CN(C)CCCNCc1cc(NC(=O)CN2CCCCC2)cc(Nc2ccnc3cc(Cl)ccc23)c1	134	–	0	78	Cytotoxicity upon MPMs at 32 uM	–	0	Cytotoxicity upon MPMs at 2 uM	–	NT [23]: Cytotoxicity upon MPMs at 2 uM
O=C(CN1CCCCC1)Nc1cc(COC(=O)c2ccnc3ccccc23)cc(Nc2ccnc3cc(Cl)ccc23)c1	25.6	–	–	–	–	–	–	Cytotoxicity upon MPMs at 2 uM	100	Cytotoxicity [24]: Toxic; cytotoxicity at 25 µM [26]: 100%; Cytotoxicity [27]: Toxic; cytotoxicity at 1.6 µM [28]: 62%
O=C(CN1CCCCC1)Nc1cc(CNCc2ccc(Cl)cc2)cc(Nc2ccnc3cc(Cl)ccc23)c1	4.6	–	100	100	Cytotoxicity upon MPMs at 32 uM	–	100	–	–	Cytotoxicity [1]: Toxic; Cytotoxicity [3]: Cytotoxicity upon MPMs at 32 uM
N#Cc1ccc(CN2CCN(Cc3cc(NC(=O)CN4CCCCC4)cc(Nc4ccnc5cc(Cl)ccc45)c3)CC2)cc1	13.3	–	100	100	Cytotoxicity upon MPMs at 32 uM	–	0	Cytotoxicity upon MPMs at 2 uM	–	NT [23]: Cytotoxicity upon MPMs at 2 uM
O=C(CN1CCCCC1)Nc1cc(COC(=O)CCCCN2CCOCC2)cc(Nc2ccnc3cc(Cl)ccc23)c1	14.1	22.5	–	–	–	15.2	–	Cytotoxicity upon MPMs at 2 uM	0	NT [29]: Cytotoxicity upon MPMs at 2 uM; Reduction in parasitemia [30]: 97.9%; cytotoxicity at 25 µM [26]: 0%; cytotoxicity at 1.6 µM [28]: 0%; Excess MST [31]: 100%; NT [32]: Cytotoxicity upon MPMs at 2 uM
O=C(CN1CCCCC1)Nc1cc(CN2CCOCC2)cc(Nc2ccnc3cc(Cl)ccc23)c1	9.5	12.4	0	100	Cytotoxicity upon MPMs at 32 uM	12.8	0	Cytotoxicity upon MPMs at 2 uM	–	Reduction in parasitemia [30]: 100%; NT [23]: Cytotoxicity upon MPMs at 2 uM
CC1CCN(CC(=O)Nc2cc(CO)cc(Nc3ccnc4cc(Cl)ccc34)c2)CC1	77.7	–	–	–	–	–	–	–	0	Cytotoxicity [24]: Toxic; cytotoxicity at 12.5 µM [33]: 100%; cytotoxicity at 3.1 µM [34]: 0%; Cytotoxicity [27]: Toxic
CN(C)CCNCc1cc(NC(=O)CN2CCCCC2)cc(Nc2ccnc3cc(Cl)ccc23)c1	15.5	–	15	100	Cytotoxicity upon MPMs at 32 uM	–	0	Cytotoxicity upon MPMs at 2 uM	–	NT [23]: Cytotoxicity upon MPMs at 2 uM
O=C(CN1CCCCC1)Nc1cc(COC(=O)CCCCCCCN2CCCCC2)cc(Nc2ccnc3cc(Cl)ccc23)c1	165	–	–	–	–	–	–	Cytotoxicity upon MPMs at 2 uM	84	Cytotoxicity [24]: Toxic; cytotoxicity at 25 µM [26]: 83%; Cytotoxicity [27]: Toxic; cytotoxicity at 1.6 µM [28]: 0%
O=C(CN1CCCCC1)Nc1cc(CO)cc(Nc2ccnc3cc(Cl)ccc23)c1	44.5	152	0	99	–	89.6	0	–	0	Reduction in parasitemia [35]: 60%; Cytotoxicity [24]: Toxic; cytotoxicity at 12.5 µM [33]: 0%; cytotoxicity at 3.1 µM [34]: 0%; cytotoxicity at 25 µM [26]: 98%; NT [36]: Cytotoxicity upon MPMs at 6.3 uM; cytotoxicity at 1.6 µM [28]: 0%; Excess MST [31]: 110%; NT [32]: Cytotoxicity upon MPMs at 6.3 uM
CCN(CC)CCCC(C)Nc1ccnc2cc(Cl)ccc12 (stereo unspecified) [CHLOROQUINE]	–	–	–	–	–	–	–	–	–	cytotoxicity at 1 µM [10]: 0%; NA [37]: Not Active; NA [38]: Not Active; NA [39]: Not Active; cytotoxicity at 12.5 µM [12]: 0%; NA [40]: Not Active; cytotoxicity at 25 µM [14]: 0%; cytotoxicity at 3.1 µM [15]: 0%; cytotoxicity at 32 µM [16]: 0%; cytotoxicity at 6.3 µM [18]: 0%; NA [41]: Not Active; cytotoxicity at 8 µM [20]: 0%; NA [42]: Not Active; cytotoxicity at 1.6 µM [43]: 0%
CCN(CC)Cc1cc(NC(=O)CN2CCCCC2)cc(Nc2ccnc3cc(Cl)ccc23)c1	8.2	–	100	100	Cytotoxicity upon MPMs at 32 uM	–	0	–	–	Cytotoxicity [1]: Toxic; Cytotoxicity [3]: Cytotoxicity upon MPMs at 32 uM
O=C(CN1CCCCC1)Nc1cc(COC(=O)CCCCN2CCCCC2)cc(Nc2ccnc3cc(Cl)ccc23)c1	15.5	19.1	–	–	–	17.3	–	Cytotoxicity upon MPMs at 2 uM	90	NT [29]: Cytotoxicity upon MPMs at 2 uM; Reduction in parasitemia [30]: 99.99%; cytotoxicity at 25 µM [26]: 92%; cytotoxicity at 1.6 µM [28]: 0%; Excess MST [31]: 0%; NT [32]: Cytotoxicity upon MPMs at 2 uM
